These results are taken from PMC9826239 (Angewandte Chemie (International Ed. in English), 2022).

One series concerns the target T1, E-selectin (Homo sapiens, UniProt P16581).
T1 sequence (P16581 22-610): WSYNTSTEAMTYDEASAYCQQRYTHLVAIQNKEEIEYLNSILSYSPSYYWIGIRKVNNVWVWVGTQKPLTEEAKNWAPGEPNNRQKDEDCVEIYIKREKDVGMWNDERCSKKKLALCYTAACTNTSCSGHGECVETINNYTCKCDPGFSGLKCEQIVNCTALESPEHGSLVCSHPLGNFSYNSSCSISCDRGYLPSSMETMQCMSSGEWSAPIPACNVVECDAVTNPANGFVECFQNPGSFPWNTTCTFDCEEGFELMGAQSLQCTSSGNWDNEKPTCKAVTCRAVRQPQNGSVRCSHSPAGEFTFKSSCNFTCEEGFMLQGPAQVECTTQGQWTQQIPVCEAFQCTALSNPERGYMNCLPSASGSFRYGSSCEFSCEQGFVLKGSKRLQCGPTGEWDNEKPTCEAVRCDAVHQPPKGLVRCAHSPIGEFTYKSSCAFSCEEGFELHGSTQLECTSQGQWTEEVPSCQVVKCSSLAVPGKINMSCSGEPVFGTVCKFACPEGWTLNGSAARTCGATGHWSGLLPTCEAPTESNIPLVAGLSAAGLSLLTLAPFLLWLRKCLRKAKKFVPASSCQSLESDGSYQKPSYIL
Description: SPR direct binding to E-selectin-functionalized sensor chip.

Series [1] is described as follows: Water solubility of peptides. Type of series: physicochemical. To be noted: after HPLC purification; qualitative.
The test system of series [2] is E-selectin on HUVEC cells. It is filed as cell-based, human. The note with it: 10 μM in HKR pH 7.4, 30 min; 10 ng/mL TNFα for 12 h; heparin/HKR washes. A digest of the protocol:
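Human umbilical vein endothelial cells (HUVEC) were cultured as two parallel sets, with or without TNFα, to induce E‑selectin overexpression. Both sets were incubated for 30 min with 10 μM rhodamine‑labelled peptide/[60]fullerene conjugate (binding peptide or non‑binding control sequence). Cells were then washed thoroughly with heparin and HKR buffer and imaged by live‑cell confocal microscopy.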

Residues, ends and D or L forms follow the SMILES beside them. *: point of attachment. X1 = [N-]=[N+]=NCCOCCOCCOCCOCC(=O)*

As for `CC[C@H](C)[C@H](N)C(=O)N[C@@H](CCC(=O)O)C(=O)N[C@@H](CC(C)C)C(=O)N[C@@H](CC(C)C)C(=O)N[C@@H](CCC(N)=O)C(=O)N[C@@H](C)C(=O)N[C@@H](CCCNC(=N)N)C(=O)N[C@@H](CCCCNC(=O)COCCOCCOCCOCCN=[N+]=[N-])C(N)=O` [P1, IELLQARK‐(PEG)4‐N3] (H-IELLQARK(X1)-NH2), the affinity on E-selectin, expressed as Kd, was 51.6 µM. Besides, the water solubility result in series [1] was “excellent purity and water solubility”.

For the compound `CC[C@H](C)[C@H](NC(=O)COCCOCCOCCOCCN=[N+]=[N-])C(=O)N[C@@H](CCC(=O)O)C(=O)N[C@@H](CC(C)C)C(=O)N[C@@H](CC(C)C)C(=O)N[C@@H](CCC(N)=O)C(=O)N[C@@H](C)C(=O)N[C@@H](CCCNC(=N)N)C(N)=O` [P2, N3‐(PEG)4‐IELLQAR] (X1-IELLQAR-NH2), the Kd at E-selectin was determined as 2950 µM. Also, the water solubility result in series [1] was “excellent purity and water solubility”.

With C60-(IELLQARK)12 [F1], the “dissociation behaviour in SPR sensorgrams” value at E-selectin ((12.5-0.78) μM, t>240 s, initial fast then extremely slow dissociation phase) is recorded as “two‐phase dissociation process”. For the same compound, the “affinity increase relative to its monomeric counterpart” value on E-selectin (F1 vs monomeric peptide, E-selectin SPR) was “up to 3 orders of magnitude”. For the same compound, at E-selectin (multivalent effect of F1, twelve peptide units, SI section 6.5, eq. 3), the “affinity enhancement (β) factor” value is recorded as 71.

As to C60-(ISELRSE)12 [FC], in series [2], the “cell fluorescence, TNFα-treated HUVEC cells, confocal microscopy” value is reported as “residual fluorescence”.
